Diaphorase act – diaphorase activation or chemical reduction counter-screen. Diaphorase/resazurin coupled assay, resorufin fluorescence, 16 min; active compounds read high; 1 = vehicle wells, 0 = NADH-free wells. activation factor at 20 µM. hit rate 0.005% among 190,000;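 active = diaphorase activity raised at least twofold by the compound at 20 µM; inactive = activation factor below 2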
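Test system: Clostridium kluyveri diaphorase, purified enzyme. Buffer or medium: 50 mM HEPES pH 7.4 buffer plus MgCl2 and Tween 20. Also added: 0.114 mM NADH and 0.1 mM resazurin, final amounts. Dosing: compound 20 µM once, DMSO 1%. Schedule: 16 min enzyme reaction, ambient temperature. Detection: fluorescence of resorufin, 544 nm excitation, 590 nm emission.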
Redox H2O2 prof – compounds producing H2O2 with reducing agent – biochemical, NIH compound library profiling, artefact control for MLSCN library redox annotation, primary screen. DTT-dependent redox cycling H2O2, phenol red/HRP absorbance; 100% = 100 µM peroxide control, 0% = buffer. hit rate 0.03% among 200,000. activation, % at 10 µM;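 active = activation of at least 50% relative to the plate's high and low controls in the primary single-dose screen; inactive = activation below 50%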;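 note: compound incubated with DTT at 0.8 mM final as the reducing agent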
PMI activator – increases human mannose-6-phosphate isomerase activity. purified human PMI, coupled resazurin fluorescence, 20 min; active compounds read high; 1 = vehicle control, 0 substrate-free wells. activation factor at 20 µM. hit rate 0.005% among 190,000;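 active = activation factor of 2 or more at 20 µM, relative to plate controls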
Target sequence (P34949 whole entry, looked up): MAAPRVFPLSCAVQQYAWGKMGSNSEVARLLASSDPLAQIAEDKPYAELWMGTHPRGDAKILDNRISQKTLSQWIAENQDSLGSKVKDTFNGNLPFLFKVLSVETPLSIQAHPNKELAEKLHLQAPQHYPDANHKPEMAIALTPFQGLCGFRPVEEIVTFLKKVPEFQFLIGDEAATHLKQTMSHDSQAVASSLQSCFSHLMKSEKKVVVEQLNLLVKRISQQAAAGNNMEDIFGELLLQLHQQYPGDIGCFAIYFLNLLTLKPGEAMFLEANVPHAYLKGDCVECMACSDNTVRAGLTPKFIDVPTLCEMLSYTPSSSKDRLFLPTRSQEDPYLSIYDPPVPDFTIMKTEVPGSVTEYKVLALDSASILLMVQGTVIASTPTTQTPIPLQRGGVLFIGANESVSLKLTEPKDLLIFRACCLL
Diaphorase inh – diaphorase inhibition or chemical oxidation counter-screen; inhibition, % at 20 µM; diaphorase resazurin-to-resorufin fluorescence, NADH, 16 min; bacterial (C. kluyveri) enzyme, not human; hit rate 0.69% among 190,000;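 active = primary screen inhibition at 20 µM above a set limit, cut at about 50% in these data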
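Assay system: diaphorase enzyme from Clostridium kluyveri. Quantity: enzyme working solution with 0.14 U/mL diaphorase. Schedule: reaction incubation of 16 min at room temperature. Technique: resorufin fluorescence, excitation 544 nm, emission 590 nm. Controls: No-NADH positive control and DMSO neutral control.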
G6PDH counter – L. mesenteroides G6PDH inhibition counter-screen; Purified L. mesenteroides G6PDH, diaphorase/resazurin coupled fluorescence, 45 min; hit rate 0.12% among 200,000; AID 1020; inhibition, % at 5 µM; in the data active = inhibition above about 50%
PMI act hi M6P – increases human PMI activity with near-saturating mannose 6-phosphate. coupled PMI enzyme assay, resazurin fluorescence, 20 min; active compounds read high; 1 = untreated enzyme, 0 = substrate-free blank. activation factor at 20 µM. hit rate 0.34% among 190,000;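 active = activation factor of 2 or more at 20 µM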
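Material: human phosphomannose isomerase with PGI, G6PDH, diaphorase coupling enzymes; amount: PMI at 15 ng/mL final; also added: Mannose-6-phosphate 1.0 mM (near-saturating) plus 0.22 mM NADP+; incubation: enzyme reaction with compound 20 min at room temperature; signal: resorufin fluorescence (Ex 544/Em 590 nm) from resazurin via diaphorase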
A number is an active result; n = inactive; x = no result given. Only some compounds are listed: those with a hit (about 1.1% of all), similar ones and a draw of the others.

SMILES	Diaphorase act	Redox H2O2 prof	PMI activator	Diaphorase inh	G6PDH counter	PMI act hi M6P
CCCCn1c(=O)[nH]c2nc3cc(N)ccc3nc2c1=O	n	n	n	67	n	n
Cc1ccc(-n2[nH]c(C)c(/C=N/Nc3ccc([N+](=O)[O-])cc3[N+](=O)[O-])c2=O)cc1	n	n	n	n	n	n
CCCCn1c2nc3ccccc3nc2c2c(=O)n(C(C)CC)cnc21 (configuration not stated)	n	n	n	n	n	n
OC(CNCCC(c1ccccc1)c1ccccc1)COc1ccccc1 (configuration not stated)	n	n	n	n	n	n
Cc1ccc2cc(C(c3nnnn3C(C)(C)C)N3CCCCCC3)c(=O)[nH]c2c1 (configuration not stated)	n	n	n	52	n	n
CCOC(=O)Cc1csc(NC(=S)NC(=O)c2cccc([N+](=O)[O-])c2)n1	n	n	n	n	n	n
O=C(CSC(=S)N1CCCC1)c1cc(Br)cc(Br)c1O	n	n	n	n	n	n
CCC1CCCCN1c1nc2c(C=O)c(C)nn2c2ccccc12 (configuration not stated)	n	n	n	68	n	n
Cc1cc(=S)c2cccc(C)c2[nH]1	n	n	n	n	n	2.7
Cc1ccc(S(=O)(=O)c2nnn3c2nc(N2CCCCC2)c2ccccc23)cc1	n	n	n	n	n	n
Cc1ccc(N2C(=O)[C@@H]3[C@H](C2=O)C2CCCN2[C@@H]3C(=O)c2ccccc2)cc1 (some centres not stated)	n	n	n	n	n	2
O=[N+]([O-])c1ccc(Sc2ccccc2)nc1	n	n	n	n	n	n
Cc1ccc2sc(NNC(=O)c3cc(=O)c4ccccc4o3)nc2c1C	n	n	n	58	n	n
Cc1ccc(NC(=O)C2(C)Cc3ccccc3C(=O)O2)cc1 (configuration not stated)	n	n	n	n	n	n
Nc1ccc2c3c(cccc13)CC2	n	n	n	56	n	n
Cc1occc1-c1nnc(SCC(=O)Nc2ccccc2)n1C	n	n	n	78	n	n
Cc1c(NC(=O)c2ccc(Br)s2)c(=O)n(-c2ccccc2)n1C	n	n	n	n	n	n
CCC1CCCCN1C(=O)COc1ccccc1NC(C)=O (configuration not stated)	n	n	n	n	n	n
COc1cccc(-c2nc(=S)c3c(o2)CCCC3)c1	n	n	n	n	n	n
CCOC(=O)c1c(-c2cccc3ccccc23)csc1NC(=O)C1C2CCC(O2)C1C(=O)O (configuration not stated)	n	n	n	n	n	n
CC1=NCCN1S(=O)(=O)c1cc([N+](=O)[O-])ccc1Cl	n	n	n	n	n	n
Cc1ccc(C2=NNC(c3cccc(F)c3)S2)cc1 (configuration not stated)	n	n	n	n	n	2.1
O=C(c1ccc(Cl)cc1)[C@@H]1[C@@H]2C(=O)N(c3ccccc3)C(=O)[C@@H]2C2c3ccccc3C=NN21 (some centres not stated)	n	n	n	n	n	n
CCc1ccc(N2CC(C(=O)N/N=C/c3cc([N+](=O)[O-])ccc3O)CC2=O)cc1 (configuration not stated)	n	n	n	51	n	n
Cc1ccc(S(=O)(=O)c2cnc(-c3ccccc3)nc2N2CCN(C)CC2)cc1	n	n	n	n	n	n
SMILES	Diaphorase act	Redox H2O2 prof	PMI activator	Diaphorase inh	G6PDH counter	PMI act hi M6P
Cc1cccc2sc(NNC(=O)c3cc(=O)c4ccccc4o3)nc12	n	n	n	n	n	n
Clc1ncnc2scc(-c3ccccc3)c12	n	n	n	n	n	n
CCSC1=N/C(=C\c2ccc(-c3ccccc3[N+](=O)[O-])o2)C(=O)S1	n	n	n	63	n	n
COc1cc2c(cc1OC)-c1cc3ccc4c(c3c[n+]1CC2)OCO4	n	n	n	n	52	n
COc1cc(/C=C(\C#N)c2nc3ccccc3[nH]2)cc(OC)c1O	n	n	n	51	n	n
O=C(c1ccc(Cl)cc1)C1C2C(=O)N(c3ccccc3)C(=O)C2C2CCCN21 (configuration not stated)	n	n	n	n	n	2
COc1ccc(C2NN=C(c3ccc(C)cc3)S2)cc1OC (configuration not stated)	n	n	n	n	n	2.9
CN(Cc1ccc(F)cc1)C(=O)COc1ccccc1-c1ccccc1	n	n	n	n	n	n
COc1ccc(-c2csc(-c3cc4ccccc4oc3=N)n2)cc1	n	n	n	n	n	n
O=C(O)CCCNc1cc(N2CCC3(CC2)OCCO3)c2noc3c2c1C(=O)c1ccccc1-3	n	n	n	50	n	n
CN1C(=O)c2oc3ccccc3c(=O)c2C1c1ccncc1 (configuration not stated)	n	x	n	n	n	2.3
Nc1cccnc1Sc1ccc([N+](=O)[O-])cn1	n	n	n	50	n	n
CN(C)c1ccc(/C=N/NC(=O)c2sccc2-n2cccc2)cc1	n	n	n	n	n	n
CCN(CC)S(=O)(=O)c1cccc(C(=O)N/N=C/c2ccc([N+](=O)[O-])o2)c1	n	n	n	n	n	n
O=Cc1c(Sc2ccccc2)nc2ccccn2c1=O	n	n	n	n	n	n
COC(=O)c1cc2n3ccccc3c(C)c(-c3ccccc3)c-2c1C(=O)OC	n	n	n	57	n	n
COc1cccc(OC)c1OCCCN1CCOCC1	n	n	n	53	n	n
CSc1nc(-c2ccco2)nn1S(=O)(=O)c1ccc(C)cc1	n	n	n	58	n	n
O=C1c2ccccc2-c2onc3ccc(N4CCCC4)c1c23	n	n	n	n	n	n
CCOC(=O)C1=C(C)NC(=O)CC1c1cc2c(cc1[N+](=O)[O-])OCO2 (configuration not stated)	n	n	n	72	n	n
CCOC(=O)c1c(NC(=O)C2C3CCC(O3)C2C(=O)O)sc(C)c1-c1ccc(C)cc1 (configuration not stated)	n	n	n	52	n	n

Bioassay records deposited in PubChem by several laboratories.
